Measured values of several laboratories.
Target: Serine/threonine-protein kinase RIO1 (RIOK1, Homo sapiens, UniProt Q9BRS2)
Sequence (Q9BRS2 1-568, as in one of the studies): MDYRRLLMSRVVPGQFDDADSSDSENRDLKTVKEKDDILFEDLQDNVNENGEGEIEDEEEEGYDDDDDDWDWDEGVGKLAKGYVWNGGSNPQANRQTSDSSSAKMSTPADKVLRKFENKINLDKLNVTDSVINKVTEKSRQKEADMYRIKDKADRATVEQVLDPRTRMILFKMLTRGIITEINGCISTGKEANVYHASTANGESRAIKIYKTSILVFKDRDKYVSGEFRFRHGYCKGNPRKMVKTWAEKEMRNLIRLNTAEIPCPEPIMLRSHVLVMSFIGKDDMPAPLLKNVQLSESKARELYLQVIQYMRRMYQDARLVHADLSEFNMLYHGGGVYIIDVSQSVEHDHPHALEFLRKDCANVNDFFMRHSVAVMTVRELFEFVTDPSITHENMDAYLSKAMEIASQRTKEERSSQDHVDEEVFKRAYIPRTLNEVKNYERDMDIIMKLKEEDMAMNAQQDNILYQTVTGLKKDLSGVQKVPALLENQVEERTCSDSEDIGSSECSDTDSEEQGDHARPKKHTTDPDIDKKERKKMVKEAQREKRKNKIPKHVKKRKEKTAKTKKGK

F[C@@H]1CCN(c2nccc(-c3cnn4ncccc34)n2)C1
remaining binding (binding; 1 µM): 93%

CCCOc1ccc([C@@H]2[C@@H](C(=O)O)[C@H](c3ccc4c(c3)OCO4)CN2CC(=O)Nc2c(CC)cccc2CC)cc1
remaining binding (cell-free assay; competition with immobilised ligand; 1 µM): 100%

FC(F)(F)Oc1cccc(-c2cnc3ccc(-c4ccncc4)nn23)c1
remaining binding (cell-free assay; competition with immobilised ligand; 5 µM): 17%

Cn1nc(C(=O)NCc2ccc(C(=O)O)cc2)cc1-c1ccc2[nH]ccc2c1
remaining binding (cell-free assay; competition with immobilised ligand; 0.1 µM): 76%

O=C(NCC1CCOCC1)c1n[nH]cc1NC(=O)c1c(F)cccc1F
remaining binding (binding; competition with immobilised ligand; 1 µM): 88%

O=C(NCc1ncc(C(F)(F)F)cc1Cl)c1ccc2c(c1)C1(CCS(=O)(=O)CC1)[C@@H](C1CC1)N2S(=O)(=O)c1ccc(F)cc1
remaining binding (cell-free assay; competition with immobilised ligand; 1 µM): 78%

O=C(NCCCN1CCOCC1)c1ccc(Nc2nccc(-c3cc4ccccc4s3)n2)cc1
remaining binding (binding; competition with immobilised ligand; 1 µM): 0.1%

COc1ncc2cc3ccccc3nc2c1C#N
remaining binding (cell-free assay; competition with immobilised ligand; 5 µM): 93%

CN(C)c1nccc(-c2cnc3ncccn23)n1
remaining binding (binding; 1 µM): 100%

COc1cnc(Nc2cccc(S(N)(=O)=O)c2)nc1N1CCN(c2ccccc2)C(=O)C1
remaining binding (binding; competition with immobilised ligand; 1 µM): 49%

Cc1cnn2ncc(-c3ccnc(N(C)C)n3)c2c1
remaining binding (binding; 1 µM): 98%

O=S(=O)(NC1CCC(c2cc(F)ccc2F)(S(=O)(=O)c2ccc(Cl)cc2)CC1)C(F)(F)F (stereo not shown)
remaining binding (cell-free assay; competition with immobilised ligand; 1 µM): 98%

CNC(=O)[C@@H]1CC[C@@H](n2c(-c3ccc4cnccc4c3)nc3ccc(C(=O)NCc4cccc(C(N)=O)c4)cc32)C1
remaining binding (binding; competition with immobilised ligand; 1 µM): 100%

O=C(c1ccc(Nc2nccc(-c3cc4ccccc4s3)n2)cc1)N1CCC(N2CCCC2)CC1
remaining binding (binding; competition with immobilised ligand; 1 µM): 0.1%

CN(C)c1nccc(-c2cnn3ncccc23)n1
remaining binding (binding; 1 µM): 100%

C[C@@H]1CN(c2cc(-c3n[nH]c4ccc(OC5(C)CC5)cc34)ncn2)C[C@H](C)O1
remaining binding (cell-free assay; competition with immobilised ligand; 0.1 µM): 100%

C[C@@H](c1ccc(-n2cnc3c(N)ncnc32)cc1)N1CCc2nn(C)c(Cc3ccccc3)c2C1=O
remaining binding (binding; competition with immobilised ligand; 0.1 µM): 69%

N[C@@H]1CCN(c2nccc(-c3cnn4ncccc34)n2)C1
remaining binding (binding; 1 µM): 96%

Cn1cc(Cl)c2c(Oc3c(F)cc(Nc4cc(Cl)nc(N)n4)cc3F)ccnc21
remaining binding (cell-free assay; competition with immobilised ligand; 0.1 µM): 100%

C[C@@H]1CCN(c2nccc(-c3cnn4ncccc34)n2)C1
remaining binding (binding; 1 µM): 75%

CNCc1ccccc1-c1csc([C@H](C)Nc2nc(C)nc3cc(OC)c(OC)cc23)c1
remaining binding (cell-free assay; competition with immobilised ligand; 1 µM): 96%

O=C(NCCCN1CCOCC1)c1ccc(Nc2ncc(Cl)c(-c3ccc(Cl)s3)n2)cc1
remaining binding (binding; competition with immobilised ligand; 1 µM): 0.05%
